Bioassay records deposited in PubChem by several laboratories.
KCNK3 block: human KCNK3 channel inhibition, primary screen; O14649; CHO-KCNK3 thallium flux, FluxOR fluorescence; stronger effect = lower value; B-score at 10 µM; 0.84% of 340,000 active; AID 602410;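 active means B-score under library mean minus 4 SD, starting fluorescence ratio at most library mean plus 5 SD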;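 further: more negative B-score means stronger inhibition of thallium flux through KCNK3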
Target sequence (O14649 whole entry, looked up): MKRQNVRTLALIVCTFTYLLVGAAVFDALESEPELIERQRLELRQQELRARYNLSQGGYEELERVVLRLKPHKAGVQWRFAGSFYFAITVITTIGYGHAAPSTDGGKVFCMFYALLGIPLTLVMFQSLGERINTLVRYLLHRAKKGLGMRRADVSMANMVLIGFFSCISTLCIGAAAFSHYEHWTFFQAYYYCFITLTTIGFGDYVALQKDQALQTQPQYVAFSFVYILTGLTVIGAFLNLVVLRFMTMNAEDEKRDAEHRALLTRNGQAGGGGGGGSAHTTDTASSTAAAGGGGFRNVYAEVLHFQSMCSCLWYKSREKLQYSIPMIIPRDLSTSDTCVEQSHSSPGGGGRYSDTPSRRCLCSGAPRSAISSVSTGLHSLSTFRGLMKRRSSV
hERG protect: shields human hERG channel from block by proarrhythmic agents. AID 1511. CHO-hERG, FluxOR thallium flux, dofetilide IC70 present. activation (rescue from dofetilide block), less the hit threshold, % at 10 µM. Q12809. 0.51% of 310,000 active;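 active means activation above the mean of controls blocked by dofetilide plus 5 SD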;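 further: thallium influx through hERG after potassium depolarization seen as dye fluorescence rise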
KCNQ1 inh: blocks the human KCNQ1 potassium channel. AID 2642. 1.3% of 310,000 active. P51787. CHO-K1 KCNQ1, FluxOR thallium flux fluorescence; stronger effect = higher value. B-score at 10 µM;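 active means compounds whose thallium flux B-score, printed positive for inhibition, exceeds three library SD while starting fluorescence stays within three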;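 further: channel opened by potassium depolarization with thallium stimulus after 20 min compound exposure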
KCNQ1 pot: human KCNQ1 channel potentiation or activation; P51787; CHO-K1 KCNQ1, thallium flux FluxOR fluorescence; stronger effect = higher value; B-score at 10 µM; 0.35% of 310,000 active;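 active means fluorescence ratio B-score, a plate-corrected score, at least three library SD, with initial intensity B-score within 5 SD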
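Assay system: CHO-K1 cells stably expressing KCNQ1; Medium: assay buffer with matched DMSO; Also added: K+/Tl+ depolarizing stimulus; Dosing: single dose; Timing: dye 90 min, compound 20 min, room temperature; Measured by: kinetic FluxOR thallium fluorescence, 10-s 1-Hz baseline, 110-s post-stimulus read; Read-out: peak-minus-minimum fluorescence over initial fluorescence, negative-control normalized, B-scored.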
KCNK9 inh: human KCNK9 channel inhibition; Q9NPC2; HEK293 KCNK9, FluxOR thallium flux fluorescence; stronger effect = lower value; B-score at 10 µM; 1.2% of 310,000 active; AID 488922;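 active means ratio B-score over 3 SD below the library mean, with starting fluorescence within 5 SD of its mean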;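 further: negative B-score means less thallium flux so channel inhibition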
PHOSPHO1 inh: inhibitors of human PHOSPHO1 phosphatase. Q8TCT1. recombinant PHOSPHO1, absorbance phosphatase assay. inhibition, % at 13.3 µM. 1.1% of 290,000 active. AID 1565; in the data active means inhibition above about 60%
Target sequence (Q8TCT1 whole entry, looked up): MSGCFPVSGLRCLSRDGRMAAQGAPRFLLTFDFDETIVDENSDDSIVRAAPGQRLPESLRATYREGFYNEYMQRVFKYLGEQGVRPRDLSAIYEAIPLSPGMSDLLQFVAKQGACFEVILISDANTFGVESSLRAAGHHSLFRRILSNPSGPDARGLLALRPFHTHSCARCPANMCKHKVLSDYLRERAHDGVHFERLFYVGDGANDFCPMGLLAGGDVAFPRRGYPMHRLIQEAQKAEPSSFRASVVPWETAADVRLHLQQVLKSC
KCNQ1 block val: reconfirmed blocker of the human KCNQ1 potassium channel; shares compounds with KCNQ1 inh; KCNQ1 cell line, FluxOR thallium flux fluorescence; inhibition, % at 10 µM; 93% of 1,600 active; AID 588353;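 active means primary screen active, with duplicate mean exceeding buffer control mean plus 3 SD of buffer wells, cut at about 28% in these data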
CHO Tl flux: counter-screen for KCNQ1 inhibitors: effect in parental CHO cells; shares compounds with KCNQ1 inh; parental CHO-K1, FluxOR thallium flux fluorescence ratio; stronger effect = lower value; zero means no signal rise above baseline; fluorescence ratio (Tl flux) at 10 µM; 21% of 1,600 active;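 active means mean of duplicate thallium-flux fluorescence ratios in parental host cells more than 5 SD below the buffer control mean, cut at about 0.38 in these data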;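 further: ratio is peak minus minimum fluorescence divided by baseline fluorescence; actives read low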
KCNQ1 ephys val: human KCNQ1 inhibition validated by electrophysiology; KCNQ1-CHO cells, automated patch clamp current; 20% of 490 active; shares compounds with KCNQ1 inh; calls only at 10 µM;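 active means KCNQ1 current drop exceeding 3 SD of negative control wells, seen in both duplicate runs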;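 further: steady state current during a 2 s step from -80 to +40 mV; negative values mean current inhibition and positive values mean potentiation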
KCNQ2 inh: KCNQ1 inhibitor that also blocks rat KCNQ2 channel. 71% of 1,600 active. KCNQ2 cells, FluxOR thallium flux fluorescence. inhibition, % at 10 µM. AID 651746. shares compounds with KCNQ1 inh;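 active means mean percent inhibition of the KCNQ2 thallium signal more than 5 SD above the buffer-only control wells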;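 further: KCNQ2 expressed in CHO cells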
KCNQ1-KCNE1 inh: selectivity of KCNQ1 inhibitors: inhibition of human KCNQ1/KCNE1 channel | KCNQ1/KCNE1 cells, FluxOR thallium flux fluorescence | 77% of 1,600 active | shares compounds with KCNQ1 inh | inhibition, % at 10 µM;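 active means mean percent inhibition of duplicate wells above the buffer-only control mean plus 3 SD of those controls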
KCNK9 block conf: confirmation of human KCNK9 potassium channel inhibitors; AID 492992; 43% of 4,900 active; HEK293 KCNK9 cells, FluxOR thallium flux fluorescence; inhibition, % at 10 µM; shares compounds with KCNK9 inh;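 active means thallium signal inhibited by more than 5 SD of the compound-free buffer control wells, on both duplicate plates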
Kir2-1 spec: tests whether KCNK9 modulators also affect mouse Kir2.1; shares compounds with KCNK9 inh; Kir2.1 cells, FluxOR thallium flux fluorescence; inhibition, % at 10 µM; 4% of 4,900 active;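 active means thallium signal drop more than 5 SD beyond the mean of the no-compound control wells, seen in both duplicate plates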;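 further: signal is fluorescence rise after thallium addition divided by baseline fluorescence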
HEK293 Tl ctr: second counter-screen for KCNK9 modulators: effect in non-induced cells; non-induced KCNK9-HEK293, FluxOR thallium flux; AID 492997; shares compounds with KCNK9 inh; inhibition, % at 10 µM; 40% of 4,900 active;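 active means thallium signal drop beyond 5 SD of the untreated control mean, on both duplicate plates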
KCNK3 confirm: confirmation of human KCNK3 two-pore domain potassium channel inhibitors | CHO-KCNK3 thallium flux, FluxOR fluorescence; 0% buffer, 100% carvedilol maximal block | 99% of 2,400 active | shares compounds with KCNK3 block | ratio percent of control, % at 10 µM;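 active means ratio percent of control, averaged over triplicates, above buffer control mean plus 5 SD, cut at about 64% in these data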;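 further: ratio is the fluorescence rise from min to max over baseline after thallium stimulus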
KCNK3 uninduced: KCNK3 inhibitor counter-screen hit in non-induced cells | AID 651747 | 40% of 2,400 active | non-induced KCNK3 parental cells, FluxOR thallium flux; stronger effect = lower value | shares compounds with KCNK3 block | thallium flux ratio (lower = more inhibition) at 10 µM;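 active means thallium flux ratio, averaged over three wells, more than 5 SD below the buffer control mean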;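 further: host cells are CHO cells without KCNK3 induction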
Large screens that a line does not name were inactive (follow-up assays come after a bar, where shown). Compounds with a hit are over-represented: about 4% of the library has one in this group of screens.

Cc1cccc(NC(=O)c2sc3nc4c(c(-c5cccs5)c3c2N)CN(C)CC4)c1	none
CC1C(=O)N(Cc2ccccc2F)c2ccccc2N1C(=O)c1c(F)cccc1F (stereo unspecified)	KCNK3 block -9, KCNQ1 inh 15, KCNK9 inh -7.7 | KCNQ1 block val 58 | CHO Tl flux inactive | KCNQ2 inh 78% | KCNQ1-KCNE1 inh 50% | KCNK3 confirm 87 | KCNK3 uninduced inactive
c1ccc(-c2cc(-c3nc4ccccc4[nH]3)c3ccccc3n2)cc1	KCNK3 block -10, KCNQ1 inh 8, KCNK9 inh -7.6 | KCNQ1 block val 149 | CHO Tl flux 0.25 | KCNQ2 inh 122% | KCNQ1-KCNE1 inh active | KCNK3 confirm 143 | KCNK3 uninduced 0.13
O=C1CCCc2nc(N3CCN(C(c4ccccc4)c4ccccc4)CC3)ncc21	KCNK3 block -8.8, KCNQ1 inh 8 | KCNQ1 block val 96 | CHO Tl flux inactive | KCNQ1 ephys val inactive | KCNQ2 inh 108% | KCNQ1-KCNE1 inh 165% | KCNK3 confirm 119 | KCNK3 uninduced 0.14
COc1cc2c(cc1OC)C(c1ccc(-c3ccccc3Cl)o1)=NCC2	KCNK3 block -12, KCNQ1 inh 12 | KCNQ1 block val 136 | CHO Tl flux 0.37 | KCNQ2 inh 145% | KCNQ1-KCNE1 inh 196% | KCNK3 confirm 101 | KCNK3 uninduced 0.12
CCN(c1ccccc1)c1nc2ccsc2c(=O)s1	none | KCNK9 block conf inactive | Kir2-1 spec inactive | HEK293 Tl ctr inactive
COc1ccc(N2CCN(C(=O)c3ccc(Br)o3)CC2)cc1	none
Cc1cc(C(F)(F)F)n(-c2nc(C(=O)N/N=C/c3ccc(F)cc3)cs2)n1	none
COc1ccc(OC)c(S(=O)(=O)Nc2ccccc2C(=O)N2CCCCC2)c1	none (no result: hERG protect, KCNQ1 inh, KCNQ1 pot, KCNK9 inh, PHOSPHO1 inh)
[N-]=[N+]=NC(c1ccccc1)c1nc2ccccc2[nH]c1=O (stereo unspecified)	none
CC(Cc1cccs1)NC(=O)Nc1cccc(Cl)c1 (stereo unspecified)	KCNK3 block -11, KCNQ1 inh 9, KCNK9 inh -18 | KCNQ1 block val 127 | CHO Tl flux inactive | KCNQ1 ephys val active | KCNQ2 inh inactive | KCNQ1-KCNE1 inh 71% | KCNK9 block conf 53% | Kir2-1 spec inactive | HEK293 Tl ctr 32% | KCNK3 confirm 109 | KCNK3 uninduced inactive
COC(=O)C(C)Sc1nc2c(cnn2-c2ccc(F)cc2)c(=O)[nH]1 (stereo unspecified)	none
Cc1ccc(CCNC(=O)CSCc2ccc(F)cc2)cc1	none | KCNK9 block conf inactive | Kir2-1 spec inactive | HEK293 Tl ctr inactive
COc1cccc2c(Cl)c(CC=C(Cl)Cl)c(C)nc12	none
Cc1c(C(=O)Nc2cccc(Cl)c2)c2ccccn2c1CCc1ccncc1	KCNK3 block -10, KCNQ1 inh 9 | KCNQ1 block val 159 | CHO Tl flux 0.36 | KCNQ2 inh 123% | KCNQ1-KCNE1 inh active | KCNK3 confirm 134 | KCNK3 uninduced 0.12
O=C(Cc1cccs1)NCCSc1c(-c2ccc(Cl)cc2)[nH]c2ccccc12	KCNK3 block -14, KCNQ1 inh 19, KCNK9 inh -14 | KCNQ1 block val 134 | CHO Tl flux 0.35 | KCNQ2 inh 124% | KCNQ1-KCNE1 inh 186% | KCNK9 block conf 54% | Kir2-1 spec inactive | HEK293 Tl ctr 32% | KCNK3 confirm 132 | KCNK3 uninduced 0.15
COc1cccc(C(=O)Nc2cccc(-c3ccccc3)c2)c1	KCNK3 block -12, KCNQ1 inh 9 | KCNQ1 block val 148 | CHO Tl flux inactive | KCNQ1 ephys val inactive | KCNQ2 inh 99% | KCNQ1-KCNE1 inh active | KCNK3 confirm 113 | KCNK3 uninduced inactive
CCC(C)c1ccc(NC(=S)NCc2cccs2)cc1 (stereo unspecified)	KCNK3 block -9.5, KCNQ1 inh 7 | KCNQ1 block val 90 | CHO Tl flux inactive | KCNQ1 ephys val active | KCNQ2 inh 61% | KCNQ1-KCNE1 inh 95% | KCNK3 confirm 111 | KCNK3 uninduced inactive
Cc1sc(NC(=O)C2CCCCC2)c(C#N)c1-c1ccccc1	none | KCNK9 block conf inactive | Kir2-1 spec inactive | HEK293 Tl ctr inactive
CCOCCCNc1nc2c(C)cccn2c(=O)c1/C=C1\SC(=S)N(CC(C)C)C1=O	none
CN(c1ccccc1)c1nc2ccsc2c(=O)s1	none | KCNK9 block conf inactive | Kir2-1 spec inactive | HEK293 Tl ctr inactive
COc1ccc(-c2csc3ncnc(N4CCN(c5ccccc5)CC4)c23)cc1	KCNQ1 inh 15, KCNK9 inh -6.7 | KCNQ1 block val 134 | CHO Tl flux 0.37 | KCNQ2 inh 132% | KCNQ1-KCNE1 inh active | KCNK3 confirm 106 | KCNK3 uninduced 0.13
Cc1cccc2sc(NC(=O)C3c4ccccc4Oc4ccccc43)nc12	KCNK3 block -10, KCNQ1 inh 13, KCNK9 inh -10 | KCNQ1 block val 112 | CHO Tl flux inactive | KCNQ1 ephys val inactive | KCNQ2 inh 76% | KCNQ1-KCNE1 inh 144% | KCNK9 block conf 44% | Kir2-1 spec inactive | HEK293 Tl ctr 40% | KCNK3 confirm 130 | KCNK3 uninduced 0.15
CCCC(C(=O)OCC)P(=O)(c1ccccc1)c1ccccc1 (stereo unspecified)	none
